Laboratory results from ChEMBL document CHEMBL1122797, “Benzisoxazolones: antimicrobial and antileukemic activity” (1984).
In brackets after ≈: the same amount, converted by molar mass. Several values for one entry are separate records, joined by “and”; a condition that tells them apart may be missing. Equal values may be shown once. Activity calls are given as the source filed them. No cut-off for these calls is given here.

Columns and labels:
[1] = test system: Pseudomonas aeruginosa; assay: Evaluation of in vitro antimicrobial activity with an agar diffusion assay against Pseudomonas aeruginosa; Inactive; assay type: functional, organism-based
Summary of the method: (§1)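 Agar diffusion assay. A standard antibiotic was run to validate the assays, with data reproducible to ± 3 mm between assays.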

[2] = test system: L1210; assay: In vitro antileukemic (cytotoxic) activity against L1210 cells in suspension.; assay type: functional, Mus musculus; conditions: for IC50: Mus musculus, L1210, read-out: ID50 (the source's name)
[3] = test system: Salmonella typhi; assay: In vitro evaluation of antimicrobial activity with microplate broth dilution assay against Salmonella typhi UC215; assay type: functional, Salmonella enterica subsp. enterica serovar Typhi; conditions: Salmonella enterica
Summary of the method: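 Twofold serial dilutions in modified brain heart infusion broth in microplate wells, each inoculated with standardized cell suspension to about 10^6 viable cells/mL final. Incubated 37 °C for 20 h. MIC read as the lowest concentration inhibiting visible growth.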

[4] = test system: Proteus vulgaris; assay: In vitro evaluation of antimicrobial activity with microplate broth dilution assay against Proteus vulgaris UC93; assay type: functional
Summary of the method: (§2)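 Serial twofold dilutions prepared in modified brain heart infusion broth in microplate wells. Each well inoculated with standardized cell suspension to ~10^6 viable cells per mL of drug-supplemented medium. Plates incubated 37 °C for 20 h. MIC read as lowest concentration inhibiting visible growth.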

[5] = test system: Escherichia coli; assay: In vitro evaluation of antimicrobial activity with microplate broth dilution assay against Escherichia coli UC45; assay type: functional; summary of the method: as §2
[6] = test system: Staphylococcus aureus; assay: In vitro evaluation of antimicrobial activity with microplate broth dilution assay against Staphylococcus aureus UC76; assay type: functional; summary of the method: as §2
[7] = test system: Proteus mirabilis; assay: In vitro evaluation of antimicrobial activity with microplate broth dilution assay against Proteus mirabilis UC6671; assay type: functional; summary of the method: as §2
[8] = test system: Serratia marcescens; assay: In vitro evaluation of antimicrobial activity with microplate broth dilution assay against Serratia marcescens UC131; assay type: functional; summary of the method: as §2
[9] = test system: Klebsiella pneumoniae; assay: In vitro evaluation of antimicrobial activity with microplate broth dilution assay against Klebsiella pneumoniae UC58; assay type: functional; summary of the method: as §2
[10] = test system: Providencia stuartii; assay: In vitro evaluation of antimicrobial activity with microplate broth dilution assay against Providencia stuartii UC6570; assay type: functional; summary of the method: as §2
[11] = test system: Shigella flexneri; assay: In vitro evaluation of antimicrobial activity with microplate broth dilution assay against Shigella flexneri UC143; assay type: functional; summary of the method: as §2
[12] = test system: Pseudomonas aeruginosa; assay: In vitro evaluation of antimicrobial activity with microplate broth dilution assay against Pseudomonas aeruginosa UC95; assay type: functional; summary of the method: as §2
[13] = In vitro evaluation of antimicrobial activity with microplate broth dilution assay against Salmonella schottmuelleri UC126; assay type: functional; summary of the method: as §2
[14] = test system: Enterococcus faecalis; assay: In vitro evaluation of antimicrobial activity with microplate broth dilution assay against Streptococcus faecalis UC694
[15] = test system: L1210; assay: In vitro evaluation of the antileukemic (cytotoxic) activity against L1210 cells in suspension; assay type: functional, Mus musculus
[16] = test system: Klebsiella pneumoniae; assay: Evaluation of in vitro antimicrobial activity with an agar diffusion assay against Klebsiella pneumoniae; assay type: functional; summary of the method: as §1
[17] = test system: Enterococcus faecalis; assay: In vitro evaluation of antimicrobial activity with microplate broth dilution assay against Streptococcus faecalis UC694; assay type: functional, streptococcus feacal; summary of the method: as §2
[18] = test system: Staphylococcus aureus; assay: Evaluation of in vitro antimicrobial activity with an agar diffusion assay against Staphylococcus aureus; assay type: functional; summary of the method: as §1
[19] = test system: Micrococcus luteus; assay: Evaluation of in vitro antimicrobial activity with an agar diffusion assay against Micrococcus luteus; assay type: functional; summary of the method: as §1
[20] = test system: Escherichia coli; assay: Evaluation of in vitro antimicrobial activity with an agar diffusion assay against Escherichia coli; assay type: functional; summary of the method: as §1
[21] = test system: Pseudomonas; assay: Evaluation of in vitro antimicrobial activity with an agar diffusion assay against Pseudomonas fluorescence; assay type: functional; summary of the method: as §1
[22] = test system: Pseudomonas aeruginosa; assay: Evaluation of in vitro antimicrobial activity with an agar diffusion assay against Pseudomonas aeruginosa; assay type: functional; summary of the method: as §1
[23] = test system: Saccharomyces pastorianus; assay: Evaluation of in vitro antimicrobial activity with an agar diffusion assay against Saccharomyces pastorianus; assay type: functional; summary of the method: as §1
[24] = test system: Proteus vulgaris; assay: Evaluation of in vitro antimicrobial activity with an agar diffusion assay against Proteus vulgaris; assay type: functional; summary of the method: as §1
[25] = test system: Penicillium oxalicum; assay: Evaluation of in vitro antimicrobial activity with an agar diffusion assay against Penicillium oxalicum; assay type: functional, pencillium oxalicum; summary of the method: as §1
[26] = Evaluation of in vitro antimicrobial activity with an agar diffusion assay against Salmonella schottmuelleri; assay type: functional; summary of the method: as §1
[27] = test system: Bacillus subtilis; assay: Evaluation of in vitro antimicrobial activity with an agar diffusion assay against Bacillus subtilis; assay type: functional; summary of the method: as §1

| SMILES | ID50 [2] | Zone of inhibition [16] [mm] | Zone of inhibition [18] [mm] | Zone of inhibition [19] [mm] | Zone of inhibition [20] [mm] | Zone of inhibition [21] [mm] | Zone of inhibition [22] [mm] | Zone of inhibition [24] [mm] | Zone of inhibition [25] [mm] | Zone of inhibition [26] [mm] | Zone of inhibition [27] [mm] | other results |
| --- | --- | --- | --- | --- | --- | --- | --- | --- | --- | --- | --- | --- |
| O=C(NCCCCCI)n1oc(=O)c2ccccc21 | 3.7 µg/mL and 8.6 µg/mL |  |  |  |  |  |  |  |  |  |  | Zone of inhibition [1]: inactive |
| Cn1oc(=O)c2ccccc21 |  |  |  |  |  |  |  |  |  |  |  | Zone of inhibition [1]: inactive |
| O=c1on(CO)c2ccccc12 |  |  |  |  |  |  |  |  |  |  |  | MIC [3]: 7.8 µg/mL (≈ 47.2 µM); MIC [4]: 3.9 µg/mL (≈ 23.6 µM); MIC [5]: 15.6 µg/mL (≈ 94.5 µM); MIC [6]: 62.5 µg/mL (≈ 378 µM); MIC [7]: 15.6 µg/mL (≈ 94.5 µM); MIC [8]: 2 µg/mL (≈ 12.1 µM); MIC [9]: 31.6 µg/mL (≈ 191 µM); MIC [10]: 31.2 µg/mL (≈ 189 µM); MIC [11]: 15.6 µg/mL (≈ 94.5 µM); MIC [12]: 7.8 µg/mL (≈ 47.2 µM); MIC [13]: 31.2 µg/mL (≈ 189 µM); MIC [14]: 250 µg/mL (≈ 1510 µM) |
| CC(=O)OCn1oc(=O)c2ccccc21 |  | 24 | 15 | 24 | 26 | 32 | 32 | 25 | 43 | 22 | 24 | ID90 [15]: 19 µg/mL (≈ 91.7 µM); MIC [3]: 62.5 µg/mL (≈ 302 µM); MIC [17]: > 250 µg/mL; MIC [4]: 15.6 µg/mL (≈ 75.3 µM); MIC [5]: 125 µg/mL (≈ 603 µM); MIC [6]: > 250 µg/mL; MIC [7]: 62.5 µg/mL (≈ 302 µM); MIC [8]: 15.6 µg/mL (≈ 75.3 µM); MIC [9]: 62.5 µg/mL (≈ 302 µM); IC50 [2]: 5.1 µg/mL (≈ 24.6 µM); MIC [10]: 125 µg/mL (≈ 603 µM); MIC [11]: 62.5 µg/mL (≈ 302 µM); Zone of inhibition [23]: 17 mm; MIC [13]: 62.5 µg/mL (≈ 302 µM) |
| COCn1oc(=O)c2ccccc21 |  |  |  |  |  |  |  |  |  |  |  | Zone of inhibition [1]: inactive |
| O=C(COc1ccccc1)OCn1oc(=O)c2ccccc21 |  | 22 | 15 | 19 | 18 | 31 | 19 | 21 | 24 | 20 | 20 |  |
| CNC(=O)OCn1oc(=O)c2ccccc21 |  | 23 |  | 33 | 30 | 33 | 39 | 32 | 46 | 28 | 16 | ID90 [15]: 8.6 µg/mL (≈ 38.7 µM); MIC [3]: 15.6 µg/mL (≈ 70.2 µM); MIC [4]: 15.6 µg/mL (≈ 70.2 µM); MIC [5]: 31.2 µg/mL (≈ 140 µM); MIC [6]: 62.5 µg/mL (≈ 281 µM); MIC [7]: 31.2 µg/mL (≈ 140 µM); MIC [8]: 3.9 µg/mL (≈ 17.6 µM); MIC [9]: 62.5 µg/mL (≈ 281 µM); IC50 [2]: 3.5 µg/mL (≈ 15.8 µM); MIC [10]: 62.5 µg/mL (≈ 281 µM); MIC [11]: 31.2 µg/mL (≈ 140 µM); MIC [12]: 15.6 µg/mL (≈ 70.2 µM); MIC [13]: 31.2 µg/mL (≈ 140 µM) |
| CC(C)(C)C(=O)OCn1oc(=O)c2ccccc21 |  | 21 | 18 | 18 | 17 | 30 | 20 | 18 | 31 | 22 | 18 |  |
| CC(=O)n1oc(=O)c2ccccc21 | 3.4 µg/mL and 8.7 µg/mL | 20 |  | 18 | 26 | 31 | 38 | 23 | 49 | 20 | 24 | Zone of inhibition [23]: 21 mm |
| CS(=O)(=O)n1oc(=O)c2ccccc21 | 3.7 µg/mL and 8.6 µg/mL |  |  |  |  |  | 31 |  |  |  |  |  |
| O=C(CCCCCI)OCn1oc(=O)c2ccccc21 | 19 µg/mL (≈ 48.8 µM) |  |  |  |  | 23 | 17 | 15 | 26 |  | 15 |  |
| CNC(=O)n1oc(=O)c2ccccc21 | 4.9 µg/mL and 14 µg/mL | 16 |  |  |  |  | 24 | 19 |  |  |  |  |
| Oc1onc2ccccc12 | 3.1 µg/mL and 8 µg/mL | 26 | 15 | 27 | 25 | 35 | 30 | 30 | 41 | 26 | 22 | Zone of inhibition [23]: 16 mm |
| Cc1ccc(C(=O)OCn2oc(=O)c3ccccc32)cc1 |  | 21 |  |  | 18 | 20 | 22 | 22 | 24 | 17 | 20 | ID90 [15]: 17 µg/mL (≈ 60 µM); IC50 [2]: 4.6 µg/mL (≈ 16.2 µM) |
| CC(C)C(=O)OCn1oc(=O)c2ccccc21 |  | 22 | 17 | 22 | 17 | 33 | 22 | 24 | 29 | 23 | 17 |  |
| CCCCCCCCCCCCCCCC(=O)OCn1oc(=O)c2ccccc21 |  |  |  |  |  |  |  |  |  |  |  | Zone of inhibition [1]: inactive |
